Results pooled from the literature.
Protocols differ between the studies behind these lines.
Cell line: PC-9
Effect on: cell growth or viability
Time: 72 h

SMILES	technique	tested at	measurement	value
COc1cccc(NC(=O)Nc2nc3cc(-c4ccc5ncn(CCN(C)C)c(=O)c5c4)ccc3s2)c1	MTT		IC50	5.24 µM
COc1ccc(N(Cc2csc(-c3ccc(C)cc3)n2)C(=O)CCCCCC(=O)NO)cc1	MTT		IC50	0.46 µM
COc1ccc(C(=O)Nc2nc3cc(-c4ccc5ncn(Cc6ccccc6)c(=O)c5c4)ccc3s2)cc1	MTT		IC50	> 20 µM
O=C(Nc1ccc(-c2cn(Cc3ccc(Cl)cc3)nn2)cc1)Nc1ccccc1Br	CCK-8	50 µM	viability	103%
COc1ccc(NC(=O)Nc2ccc(-c3cn(Cc4ccc(Cl)cc4)nn3)cc2)cc1	CCK-8	20 µM	viability	91%
O=C(Nc1cccc(-c2cn(Cc3ccc(Br)cc3)nn2)c1)Nc1ccccc1Br	CCK-8	20 µM	viability	128%
COc1ccc(NC(=O)Nc2ccc(-c3cn(Cc4ccc(C)cc4)nn3)cc2)cc1	CCK-8	50 µM	viability	96%
COc1ccc(NC(=O)Nc2nc3cc(-c4ccc5ncn(Cc6ccccc6)c(=O)c5c4)ccc3s2)cc1	MTT		IC50	> 20 µM
COc1ccc(NC(=O)NCc2cn(Cc3ccc(Br)cc3)nn2)cc1	CCK-8	20 µM	viability	100%
O=C(NCc1cn(Cc2ccc(Cl)cc2)nn1)Nc1ccccc1Br	CCK-8	50 µM	viability	127%
CC(C)CCn1cnc2ccc(-c3ccc4sc(NC(=O)Nc5ccc(F)cc5)nc4c3)cc2c1=O	MTT		IC50	9.09 µM
COc1ccc(NC(=O)Nc2cccc(-c3cn(Cc4ccc(C)cc4)nn3)c2)cc1	CCK-8	50 µM	viability	92.6%
COc1ccc(N(Cc2csc(-c3ccccc3)n2)C(=O)CCCCCC(=O)NO)cc1	MTT		IC50	0.53 µM
O=C(Nc1ccc(F)cc1)Nc1nc2cc(-c3ccc4ncn(CC5CC5)c(=O)c4c3)ccc2s1	MTT		IC50	> 20 µM
O=C(NCc1cn(Cc2ccc(Br)cc2)nn1)Nc1ccccc1Br	CCK-8	20 µM	viability	99.2%
COc1ccc(NC(=O)Nc2ccc(-c3cn(Cc4ccc(Br)cc4)nn3)cc2)cc1	CCK-8	20 µM	viability	93%
O=C(Nc1ccc(Cl)cc1)Nc1cccc(-c2cn(Cc3ccc(Cl)cc3)nn2)c1	CCK-8	20 µM	viability	95.4%
COc1ccc(NC(=O)NCc2cn(Cc3ccc(C)cc3)nn2)cc1	CCK-8	20 µM	viability	105%
CCCCn1cnc2ccc(-c3ccc4sc(NC(=O)Nc5ccc(F)cc5)nc4c3)cc2c1=O	MTT		IC50	6.17 µM
O=C(Nc1ccc(Cl)cc1)Nc1ccc(-c2cn(Cc3ccc(Br)cc3)nn2)cc1	CCK-8	50 µM	viability	80.4%
